What was measured:
Design in all cases: dose 5 mg/kg, dosed compound name [14C]-apixaban, route oral
Details in all cases: in vivo
Rattus norvegicus [1] = experiment: Biodistribution in pregnant Sprague-Dawley rat amnion at 5 mg/kg, po administered as single dose measured after 8 hrs; type: ADME, organism-based
Rattus norvegicus [2] = experiment: Biodistribution in pregnant Sprague-Dawley rat kidney cortex at 5 mg/kg, po administered as single dose measured after 0.5 hrs; type: ADME, organism-based
Rattus norvegicus [3] = experiment: Biodistribution in female Sprague-Dawley rat brown fat at 5 mg/kg, po administered as single dose measured after 72 hrs; type: ADME, organism-based, Brown adipose tissue
Summary of the method: (§1)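 Quantitative whole-body autoradiography was run after a single 5 mg/kg (100 μCi/kg) oral gavage to fasted female or pregnant SD rats, one rat per time point. Carcasses were frozen in hexane/dry ice, and 40 µm sagittal sections were dried at −20°C for at least 48 h. Sections were exposed to a phosphor plate alongside [14C]glucose standards (0.001–6.5 µCi/g). Results are µg eq/g, with LLOQ 0.037 µg eq/g.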

Rattus norvegicus [4] = experiment: Biodistribution in fetal brain of pregnant Sprague-Dawley rat at 5 mg/kg, po administered as single dose measured after 0.5 hrs; type: ADME, organism-based
Summary of the method: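 Pregnant SD rats received a single oral gavage of [14C]apixaban at 5 mg/kg (100 μCi/kg; 1.0 mg/mL, 20 μCi/mL in 0.5% Tween 80/Labrafil) after fasting, one dam per time point. Frozen carcasses were cut into 40 µm sagittal sections and read by phosphor-imaging QWBA against [14C]glucose standards. Fetal tissue radioactivity is reported as µg eq/g, with LLOQ 0.037 µg eq/g.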

Pancreas [5] = experiment: Biodistribution in female Sprague-Dawley rat pancreas at 5 mg/kg, po administered as single dose measured after 0.5 hrs; type: ADME, organism-based
Summary of the method: (§2)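 [¹⁴C]Apixaban given by oral gavage at 5 mg/kg (100 μCi/kg) in 0.5% Tween 80 in Labrafil (1.0 mg/mL dosing solution) to rats fasted overnight through 4 h post-dose. One rat per time point; carcass frozen in hexane/dry ice. Quantitative whole-body autoradiography used 40 µm sagittal sections and a phosphor imaging plate calibrated with [¹⁴C]glucose standards (0.001–6.5 μCi/g). Read-out in µg eq apixaban/g; LLOQ 0.037 μg eq/g.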

Rattus norvegicus [6] = experiment: Biodistribution in fetal blood of pregnant Sprague-Dawley rat at 5 mg/kg, po administered as single dose measured after 24 hrs; type: ADME, organism-based; summary of the method: as §1
Lung [7] = experiment: Biodistribution in male Sprague-Dawley rat lung at 5 mg/kg, po administered as single dose measured after 8 hrs; type: ADME, organism-based
Summary of the method: (§3)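 [14C]apixaban (1.0 mg/mL, 20 μCi/mL) in 0.5% Tween 80 in Labrafil, given by oral gavage at 100 μCi/kg to male rats (225-252 g) fasted overnight through 4 h post-dose. One rat per time point. Carcasses frozen in hexane/dry ice and cut into 40 µm sagittal sections. QWBA read on phosphor plates against [14C]glucose standards, reported as µg eq/g. LLOQ 0.037 µg eq/g.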

[8] = Drug level in lactating Sprague-Dawley rat milk at 5 mg/kg, po administered as single dose; type: ADME, organism-based
Summary of the method: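 Lactating SD rats received a single oral gavage of 5 mg/kg (108 μCi/kg) in 0.5% Tween 80/Labrafil. Three rats were sampled per time point at 0.5-24 h. Oxytocin was given sc 15 min before milking under anesthesia. Milk, blood and plasma were counted in duplicate by liquid scintillation for 10 min and expressed as apixaban equivalents.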

Lung [9] = experiment: Biodistribution in pregnant Sprague-Dawley rat lung at 5 mg/kg, po administered as single dose measured after 8 hrs; type: ADME, organism-based
Lung [10] = experiment: Biodistribution in male Sprague-Dawley rat lung at 5 mg/kg, po administered as single dose measured after 0.5 hrs; type: ADME, organism-based; summary of the method: as §3
[11] = Drug level in lactating Sprague-Dawley rat milk at 5 mg/kg, po administered as single dose after 0.5 hrs; type: ADME, organism-based
Thymus = experiment: Biodistribution in male Sprague-Dawley rat thymus at 5 mg/kg, po administered as single dose measured after 24 hrs; type: ADME, organism-based
Summary of the method: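 Fasted male SD rats (225-252 g) each received one oral gavage dose of [14C]apixaban, 5 mg/kg (100 μCi/kg), in 0.5% Tween 80/Labrafil vehicle. One rat was killed per time point, from 0.5 to 168 h. Frozen carcasses were cut into 40 µm sagittal whole-body sections and read by QWBA phosphor imaging against [14C]glucose calibrants. Results are in µg apixaban eq/g; BLQ <0.037 µg eq/g.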

Liver [12] = experiment: Biodistribution in male Sprague-Dawley rat liver at 5 mg/kg, po administered as single dose measured after 24 hrs; type: ADME, organism-based; summary of the method: as §3
Heart [13] = experiment: Biodistribution in female Sprague-Dawley rat heart at 5 mg/kg, po administered as single dose measured after 72 hrs; type: ADME, organism-based; summary of the method: as §1
Rattus norvegicus [14] = experiment: Biodistribution in pregnant Sprague-Dawley rat amnion at 5 mg/kg, po administered as single dose measured after 48 hrs; type: ADME, organism-based
Summary of the method: (§4)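 Fasted pregnant SD rats (n=6, 270-319 g) each received one oral gavage dose of [14C]apixaban, 5 mg/kg (100 μCi/kg), in 0.5% Tween 80/Labrafil. One rat was killed at each of 0.5, 1, 4, 8, 24 and 48 h. Carcasses were frozen in hexane/dry ice, cut into 40 µm sagittal sections, exposed to phosphor plates and quantified against [14C]glucose standards as µg eq/g. LLOQ was 0.037 µg eq/g.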

Rattus norvegicus [15] = experiment: Biodistribution in pregnant Sprague-Dawley rat kidney cortex at 5 mg/kg, po administered as single dose measured after 48 hrs; type: ADME, organism-based; summary of the method: as §4
Heart [16] = experiment: Biodistribution in female Sprague-Dawley rat heart at 5 mg/kg, po administered as single dose measured after 0.5 hrs; type: ADME, organism-based; summary of the method: as §2
Pancreas [17] = experiment: Biodistribution in male Sprague-Dawley rat pancreas at 5 mg/kg, po administered as single dose measured after 24 hrs; type: ADME, organism-based; summary of the method: as §3
Rattus norvegicus [18] = experiment: Biodistribution in female Sprague-Dawley rat salivary gland at 5 mg/kg, po administered as single dose measured after 72 hrs; type: ADME, organism-based; summary of the method: as §1
Rattus norvegicus [19] = experiment: Biodistribution in male Sprague-Dawley rat bone marrow at 5 mg/kg, po administered as single dose measured after 0.5 hrs; type: ADME, organism-based
Summary of the method: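 Fasted male rats, 225-252 g, received [14C]apixaban by single oral gavage at 100 μCi/kg in 0.5% Tween 80/Labrafil. One rat was killed per time point and the carcass frozen. Tissue radioactivity was quantified by QWBA (40 µm sagittal sections, phosphor plate, [14C]glucose calibration) as µg eq apixaban/g, with LLOQ 0.037 μg eq/g.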

Blood = experiment: Biodistribution in male Sprague-Dawley rat blood at 5 mg/kg, po administered as single dose measured after 0.5 hrs; type: ADME, organism-based; summary of the method: as §2
Liver [20] = experiment: Biodistribution in male Sprague-Dawley rat liver at 5 mg/kg, po administered as single dose measured after 8 hrs; type: ADME, organism-based; summary of the method: as §3
Spleen = experiment: Biodistribution in male Sprague-Dawley rat spleen at 5 mg/kg, po administered as single dose measured after 4 hrs; type: ADME, organism-based; summary of the method: as §3
Rattus norvegicus [21] = experiment: Biodistribution in fetal kidney of pregnant Sprague-Dawley rat at 5 mg/kg, po administered as single dose measured after 0.5 hrs; type: ADME, organism-based
Summary of the method: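 Pregnant rats, 270-319 g and fasted overnight, received [14C]apixaban by oral gavage at 100 μCi/kg in 0.5% Tween 80/Labrafil. One dam per time point was euthanized and frozen in hexane/dry ice. Fetal tissue radioactivity was measured by QWBA on 40 µm sagittal sections calibrated with [14C]glucose standards. Values are in µg eq/g, with LLOQ 0.037 μg eq/g.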

Radiolabel recovery (Rattus norvegicus [1]): 2.12 ugequiv/g
Radiolabel recovery (Rattus norvegicus [2]): 2.11 ugequiv/g
Radiolabel recovery (Rattus norvegicus [3]): Not detected assumed BLQ
Radiolabel recovery (Rattus norvegicus [4]): < 0.037 ugequiv/g
Radiolabel recovery (Pancreas [5]): 0.43 ugequiv/g
Radiolabel recovery (Rattus norvegicus [6]): Not detected assumed BLQ
Radiolabel recovery (Lung [7]): 0.14 ugequiv/g
Radiolabel recovery [8]: > 96%
Radiolabel recovery (Lung [9]): 0.15 ugequiv/g
Radiolabel recovery (Lung [10]): 0.57 ugequiv/g
Radiolabel recovery [11]: 2.75 µg/mL
Radiolabel recovery (Thymus): Not detected assumed BLQ
Radiolabel recovery (Liver [12]): < 0.037 ugequiv/g
Radiolabel recovery (Heart [13]): Not detected assumed BLQ
Radiolabel recovery (Rattus norvegicus [15]): Not detected assumed BLQ
Radiolabel recovery (Heart [16]): 0.37 ugequiv/g
Radiolabel recovery (Pancreas [17]): < 0.037 ugequiv/g
Radiolabel recovery (Rattus norvegicus [18]): Not detected assumed BLQ
Radiolabel recovery (Rattus norvegicus [19]): 0.26 ugequiv/g
Radiolabel recovery (Blood): 0.42 ugequiv/g
Radiolabel recovery (Liver [20]): 0.39 ugequiv/g
Radiolabel recovery (Spleen): 0.28 ugequiv/g
Radiolabel recovery (Rattus norvegicus [21]): 0.24 ugequiv/g
Structure (SMILES): COc1ccc(-n2nc(C(N)=O)c3c2C(=O)N(c2ccc(N4CCCC[14C]4=O)cc2)CC3)cc1
Radiolabel recovery (Rattus norvegicus [14]): Not sampled as not visualised in autoradiograph

Source: ChEMBL document CHEMBL3525963, “Tissue distribution and elimination of [14C]apixaban in rats” (Drug Metab Dispos, 2011)
